Experimental data: BindingDB's records for doi:10.1021/jm800913d (National Institute On Drug Abuse, 2008)

Assays:
[1] = target: Kappa-type opioid receptor (Homo sapiens, UniProt P41145); experiment: Displacement of [125I]IOXY from human recombinant kappa opioid receptor expressed in CHO cells
Method in brief: (§1)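 Radioligand displacement run in CHO cells stably transfected to express the μ-, δ- or κ-opioid receptor, each receptor in its own line. The method follows the authors' earlier procedure. Each value comes from n=3 determinations.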

[2] = target: Delta-type opioid receptor (Homo sapiens, UniProt P41143); experiment: Displacement of [125I]IOXY from human recombinant delta opioid receptor expressed in CHO cells; method in brief: as §1
Delta-type opioid receptor, sequence (P41143 whole entry): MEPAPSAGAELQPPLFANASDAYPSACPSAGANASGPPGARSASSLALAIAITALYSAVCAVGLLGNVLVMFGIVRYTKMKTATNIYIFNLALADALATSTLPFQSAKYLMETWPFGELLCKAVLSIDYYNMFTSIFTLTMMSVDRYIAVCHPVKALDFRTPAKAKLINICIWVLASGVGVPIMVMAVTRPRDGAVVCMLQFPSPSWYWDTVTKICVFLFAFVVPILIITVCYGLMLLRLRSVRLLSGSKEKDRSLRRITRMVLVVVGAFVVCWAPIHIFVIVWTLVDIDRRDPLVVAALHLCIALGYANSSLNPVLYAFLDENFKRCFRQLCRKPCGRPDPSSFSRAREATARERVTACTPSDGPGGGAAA

Mu-type opioid receptor = Mu-type opioid receptor (Homo sapiens, UniProt P35372); experiment: Displacement of [125I]IOXY from human recombinant mu opioid receptor expressed in CHO cells; method in brief: as §1
Mu-type opioid receptor, sequence (P35372 whole entry): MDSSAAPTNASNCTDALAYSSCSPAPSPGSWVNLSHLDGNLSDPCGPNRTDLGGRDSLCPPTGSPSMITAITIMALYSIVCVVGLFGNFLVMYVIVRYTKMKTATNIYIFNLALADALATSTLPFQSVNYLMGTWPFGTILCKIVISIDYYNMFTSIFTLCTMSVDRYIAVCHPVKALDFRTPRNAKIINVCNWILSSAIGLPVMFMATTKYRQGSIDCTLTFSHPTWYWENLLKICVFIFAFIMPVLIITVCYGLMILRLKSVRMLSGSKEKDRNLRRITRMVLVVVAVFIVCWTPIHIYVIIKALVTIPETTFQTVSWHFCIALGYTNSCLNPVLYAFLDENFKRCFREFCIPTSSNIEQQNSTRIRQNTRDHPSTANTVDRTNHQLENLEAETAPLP

Kappa-type opioid receptor, sequence (P41145 whole entry): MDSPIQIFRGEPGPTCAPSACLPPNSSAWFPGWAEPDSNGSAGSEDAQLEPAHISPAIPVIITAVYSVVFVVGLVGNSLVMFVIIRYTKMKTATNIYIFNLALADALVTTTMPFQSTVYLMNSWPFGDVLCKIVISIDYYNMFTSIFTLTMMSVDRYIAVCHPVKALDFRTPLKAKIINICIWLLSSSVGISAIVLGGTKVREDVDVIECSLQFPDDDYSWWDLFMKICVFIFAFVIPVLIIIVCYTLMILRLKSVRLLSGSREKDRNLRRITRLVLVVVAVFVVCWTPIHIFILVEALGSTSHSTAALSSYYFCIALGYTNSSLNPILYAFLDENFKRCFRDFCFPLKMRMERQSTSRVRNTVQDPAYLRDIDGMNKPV

SMILES	Ki [1] [nM]	Ki [2] [nM]	Ki (Mu-type opioid receptor) [nM]
Oc1ccc2c(c1)[C@@]13CCN(CCc4ccccc4)[C@@H](CC[C@H]1O2)C3 [(4R*,6aS*,11bR*)-2,3,4,5,6,6a-Hexahydro-3-phenethyl-1H-4,11b-methanobenzofuro[3,2-d]azocine-10-ol]	78	4760	740
Oc1cccc2c1O[C@@H]1CC[C@H]3C[C@@]21CCN3CCc1ccccc1 [(4R*,6aS*,11bR*)-2,3,4,5,6,6a-Hexahydro-3-phenethyl-1H-4,11b-methanobenzofuro[3,2-d]azocine-8-ol]	26	3710	190
Oc1cccc2c1O[C@H]1CN(CCc3ccccc3)[C@@H]3CCC[C@]21C3 [(3R*,6aS*,11aR*)-1,3,4,5,6,11a-Hexahydro-2-phenethyl-2H-3,6a-methanobenzofuro [2,3-c]azocin-10-ol]	200	2840	560
CN1C[C@@H]2Oc3ccc(O)cc3[C@@]23CCC[C@@H]1C3 [(3R*,6aS*,11aR*)-1,3,4,5,6,11a-Hexahydro-2-methyl-2H-3,6a-methanobenzofuro[2,3-c]azocin-8-ol]	620	2780	–
CN1CC[C@@]23C[C@@H]1CC[C@H]2Oc1c(O)cccc13 [(4R*,6aS*,11bR*)-2,3,4,5,6,6a-Hexahydro-3-methyl-1H-4,11b-methanobenzofuro[3,2-d]azocine-8-ol]	910	–	3210
CN1C[C@@H]2Oc3c(O)cccc3[C@@]23CCC[C@@H]1C3 [(3R*,6aS*,11aR*)-1,3,4,5,6,11a-Hexahydro-2-methyl-2H-3,6amethanobenzofuro[2,3-c]azocin-10-ol]	4820	3430	–
CN1CC[C@@]23C[C@@H]1CC[C@H]2Oc1ccc(O)cc13 [(4R*,6aS*,11bR*)-2,3,4,5,6,6a-Hexahydro-3-methyl-1H-4,11bmethanobenzofuro[3,2-d]azocine-10-ol]	–	> 10000	> 10000
